Measured values from ChEMBL document CHEMBL5260830, “Breakthroughs in neuroactive steroid drug discovery” (Bioorg Med Chem Lett, 2018).

Columns and labels:
Mus musculus = species on record: Mus musculus; assay: Anticonvulsant activity in 6-Hz induced seizure mouse model assessed as protection against 6-Hz induced seizure; assay type: functional
Procedure, shortened: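 Tonic currents recorded from voltage-clamped ([…]) dentate gyrus granule cells of wild-type female mice. Value is fold potentiation of the mean normalized tonic response to 1 µM GABA, from four to eight cells per steroid and concentration. Anticonvulsant ED50 determined in the mouse 6-Hz psychomotor seizure model.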

[1] = target: GABA-A receptor; anion channel (Homo sapiens) (UniProt P14867+P47870+P18507+P28472+P48169+Q99928+Q9UN88+P34903+O00591+O14764+Q8N1C3+P18505+P78334+P47869+P31644+Q16445); assay: Potentiation of NAS mediated GABA (unknown origin) tonic effect assessed as fold potentiation; assay type: protein-complex assay; settings: filed as activator
[2] = target: GABA-A receptor; anion channel; assay: Displacement of [35S]-TBPS GABAA receptor in Wistar rat brain membrane incubated for 60 mins by competitive binding assay; assay type: cell membranes
[3] = target: GABA-A receptor; anion channel; assay: Displacement of [35S]-TBPS from rat synaptosomes GABAA receptor incubated for 90 mins by liquid scintillation counting method; assay type: subcellular, Synaptosome
[4] = Permeability coefficient across apical to basolateral side in human Caco-2 cells assessed as drug recovery at pH 7.4; assay type: ADME, cell-based; settings: Caco-2, pH 7.4, read-out: Drug recovery
[5] = target: Glutamate NMDA receptor; GRIN1/GRIN2B (Homo sapiens, UniProt Q05586+Q13224); assay: Inhibition of GluN1/GluN2B NMDA receptor (unknown origin) expressed in HEK293 cells; assay type: cell-based
Procedure, shortened: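 Potency measured in HEK293 cells transfected with rat GluN1 and GluN2B subunits.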

[6] = Permeability coefficient across apical to basolateral side in human Caco-2 cells at pH 7.4; assay type: ADME, cell-based; settings: Caco-2, pH 7.4, read-out: permeability

Glutamate NMDA receptor; GRIN1/GRIN2B, sequence (Q13224 whole entry, other chains not shown): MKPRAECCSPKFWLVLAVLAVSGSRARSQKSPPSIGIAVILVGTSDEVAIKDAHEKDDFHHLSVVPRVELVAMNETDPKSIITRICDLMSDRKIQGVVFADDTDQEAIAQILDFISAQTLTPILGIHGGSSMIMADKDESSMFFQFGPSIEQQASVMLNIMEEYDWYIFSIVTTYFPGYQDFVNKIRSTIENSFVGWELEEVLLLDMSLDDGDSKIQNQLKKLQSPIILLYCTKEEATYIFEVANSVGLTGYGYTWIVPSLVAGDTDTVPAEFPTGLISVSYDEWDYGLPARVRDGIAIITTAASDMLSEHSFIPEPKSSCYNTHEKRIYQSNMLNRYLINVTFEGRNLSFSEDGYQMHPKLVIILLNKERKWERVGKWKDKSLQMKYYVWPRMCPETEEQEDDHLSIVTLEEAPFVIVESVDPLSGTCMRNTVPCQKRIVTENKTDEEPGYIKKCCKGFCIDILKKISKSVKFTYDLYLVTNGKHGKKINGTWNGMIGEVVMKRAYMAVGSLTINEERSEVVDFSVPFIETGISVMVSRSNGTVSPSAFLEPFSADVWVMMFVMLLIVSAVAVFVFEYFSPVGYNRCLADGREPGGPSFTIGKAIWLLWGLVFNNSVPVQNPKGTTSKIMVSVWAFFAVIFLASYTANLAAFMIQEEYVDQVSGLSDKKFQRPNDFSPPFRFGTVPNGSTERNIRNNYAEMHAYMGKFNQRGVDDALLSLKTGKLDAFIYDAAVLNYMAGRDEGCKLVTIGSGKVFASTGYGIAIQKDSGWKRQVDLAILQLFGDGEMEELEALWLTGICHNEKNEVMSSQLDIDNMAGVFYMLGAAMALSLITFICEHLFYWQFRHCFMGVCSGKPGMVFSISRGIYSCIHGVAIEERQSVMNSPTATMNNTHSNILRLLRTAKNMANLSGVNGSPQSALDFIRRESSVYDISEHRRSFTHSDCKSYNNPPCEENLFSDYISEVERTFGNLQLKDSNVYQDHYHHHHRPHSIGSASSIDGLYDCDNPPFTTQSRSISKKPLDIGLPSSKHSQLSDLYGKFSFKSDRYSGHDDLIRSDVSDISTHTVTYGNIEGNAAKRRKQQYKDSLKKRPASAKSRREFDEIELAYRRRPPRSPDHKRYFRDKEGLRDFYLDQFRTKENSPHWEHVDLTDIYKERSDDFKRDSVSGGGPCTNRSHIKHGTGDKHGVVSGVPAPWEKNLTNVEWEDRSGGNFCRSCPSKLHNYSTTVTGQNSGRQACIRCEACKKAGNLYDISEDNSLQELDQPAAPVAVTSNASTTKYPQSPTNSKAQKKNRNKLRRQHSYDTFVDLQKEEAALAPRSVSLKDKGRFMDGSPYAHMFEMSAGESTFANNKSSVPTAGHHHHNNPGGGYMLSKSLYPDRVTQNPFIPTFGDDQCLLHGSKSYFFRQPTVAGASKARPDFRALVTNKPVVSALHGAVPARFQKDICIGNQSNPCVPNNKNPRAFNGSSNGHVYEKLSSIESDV

CC(=O)[C@H]1CC[C@H]2[C@@H]3CC[C@H]4C[C@H](O)CC[C@]4(C)[C@H]3C(=O)C[C@]12C [ALFAXALONE]
ED50 (Mus musculus): 8.8 mg/kg
fold change (FC) [1]: 1.98

COCCC(CO)(CCOC)C(=O)[C@H]1CC[C@H]2[C@@H]3CC[C@H]4C[C@@H]5O[C@@H]5C[C@]4(C)[C@H]3CC[C@]12C
IC50 [2]: 5000 nM

CC(=O)[C@H]1CC[C@H]2[C@@H]3CC[C@@H]4C[C@H](O)C[C@@H]5O[C@H](C[C@]12C)[C@@H]3[C@]45C
IC50 [3]: 490 nM

C[C@@]12CCC[C@H]1[C@@H]1CC[C@@H]3C[C@H](NC(=O)[C@@H](N)CCC(=O)O)CC[C@]3(C)[C@H]1CC2
recovery [4]: < 50%
IC50 [5]: 1400 nM
Papp A→B [6]: 0.22 ×10⁻⁶ cm/s

C[C@@]12CCC[C@H]1[C@@H]1CC[C@@H]3C[C@H](NC(=O)CC(=O)O)CC[C@]3(C)[C@H]1CC2
IC50 [5]: 15400 nM

C[C@@]12CCC[C@H]1[C@@H]1CC[C@@H]3C[C@H](NC(=O)O)CC[C@]3(C)[C@H]1CC2
IC50 [5]: 21700 nM

COCC(=O)[C@H]1CC[C@H]2[C@@H]3CC[C@H]4C[C@@H]5O[C@@H]5C[C@]4(C)[C@H]3CC[C@]12C
IC50 [2]: 625 nM

CC(=O)[C@H]1CC[C@H]2[C@@H]3CC[C@H]4C[C@@H](O)CC[C@]4(C)[C@H]3CC[C@]12C [SEPRANOLONE]
ED50 (Mus musculus): > 100 mg/kg
fold change (FC) [1]: 0.76

CC(=O)[C@H]1CC[C@H]2[C@@H]3CC[C@@H]4C[C@H](O)CC[C@]4(C)[C@H]3CC[C@]12C [ELTANOLONE]
ED50 (Mus musculus): 7.7 mg/kg
fold change (FC) [1]: 2.24

CC(=O)[C@H]1CC[C@H]2[C@@H]3CC[C@H]4C[C@H](O)CC[C@]4(C)[C@H]3CC[C@]12C [BREXANOLONE]
ED50 (Mus musculus): 4.2 mg/kg
fold change (FC) [1]: 4.36
IC50 [3]: 86 nM

CC(=O)[C@H]1CC[C@H]2[C@@H]3C[C@H]4OC[C@@]5(CC[C@@H](O)CC45)[C@H]3CC[C@]12C (some centres not stated)
IC50 [3]: 141 nM

CC(=O)[C@H]1CC[C@H]2[C@@H]3CC[C@@H]4C[C@H](OC(=O)[C@@H](N)CCC(=O)O)CC[C@]4(C)[C@H]3CC[C@]12C
IC50 [5]: 51700 nM

CC(=O)[C@H]1CC[C@H]2[C@@H]3CC[C@H]4C[C@@H]5O[C@@H]5C[C@]4(C)[C@H]3CC[C@]12C
IC50 [2]: 255 nM

CC(=O)[C@H]1CC[C@H]2[C@@H]3CC[C@H]4C[C@H](O)C[C@H]5O[C@H](C[C@]12C)[C@@H]3[C@]45C
IC50 [3]: 93 nM

C[C@@]12CCC[C@H]1[C@@H]1CC[C@@H]3C[C@H](NC(=O)[C@@H](N)CC(=O)O)CC[C@]3(C)[C@H]1CC2
recovery [4]: < 50%
IC50 [5]: 1000 nM
Papp A→B [6]: 0.22 ×10⁻⁶ cm/s

C[C@]12CC[C@@H](O)C[C@@H]1CC[C@@H]1[C@@H]2CC[C@]2(C)[C@@H](C(=O)CO)CC[C@@H]12
ED50 (Mus musculus): 5 mg/kg
fold change (FC) [1]: 3.52

CC(=O)[C@H]1CC[C@H]2[C@@H]3CCC4=C[C@H](O)C[C@@H]5O[C@H](C[C@]12C)[C@@H]3[C@]45C
IC50 [3]: 72 nM
